Many of the other results were omitted from the sample, so hits are more common in it than they were.
A1 apoptosis 2: blocks A1, raising caspase activity; 24,000 tested, under 10 active; MEF A1-2A-BIM cells, caspase-Glo luminescence, 3 h; percent of clofoctol response, DMSO zero; caspase activation, % (no concentration beside the values); in the data active = caspase activation above about 5.9%; inconclusive = no clear call, values can overlap the other calls; inactive = below about 2.2%
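System: mouse embryonic fibroblasts co-expressing A1 and BIM (A1-2A-BIM), primed for A1 dependence; amount: 2500 cells/well; doses: 50 nL pinned compound; schedule: cells settled overnight, compound exposure 3 h at 37 °C, 5% CO2; detection: Caspase-Glo 3/7 luminescence, 1 h at room temperature; read-out: Caspase-3/7 activation, seen as rise in luminescence signal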
T cruzi intra: blocks T. cruzi growth inside host cells. AID 651903. 4.9% of 22,000 active. activity score (inhibition), % at 5.01 µM. intracellular Trypanosoma cruzi in host cells, plate reader; in the data active = activity score above about 55%; inconclusive = no clear call, values can overlap the other calls;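 also: parasites and compound incubated about four days before reading; 0% = median of neutral control wells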
INS-1E ATP HTS: rescue of cytokine-induced death in INS-1E beta cells. 0.1% of 20,000 active. protection from cytokine-induced ATP loss, % at 10 µM. INS-1E cytokine-induced death, ATP luminescence, 48 h; normalised: neutral wells 0, positive control 100;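 active = mean replicate protection from cytokine-induced ATP loss at least 50% and at least 75% of replicates each reaching 50%; inconclusive = meets only one of the two criteria, mean or replicate share; inactive = fails both the mean and replicate share criteria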
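Assay system: INS-1E rat insulinoma cells. Amount: 8000 cells per well. Medium: phenol-red-free RPMI with 5% fetal bovine serum. Reagent: IL-1β, TNF-α and IFN-γ cytokine mix. Doses: one compound concentration, pin transfer. Schedule: 48 h co-treatment, 10 min post-lysis read. Detection: CellTiter-Glo luminescence measuring cellular ATP.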
* = called active by the depositor; ? = inconclusive; · = no result shown.

SMILES	A1 apoptosis 2	T cruzi intra	INS-1E ATP HTS
Cc1noc(C)c1S(=O)(=O)Nc1cccc2c1O[C@H](CN(C)S(=O)(=O)c1ccccc1)[C@H](C)CN([C@H](C)CO)C2=O	·	65.4*	9.0
C[C@H](CO)N1C[C@H](C)[C@H](CN(C)Cc2ccc(-c3ccccc3)cc2)Oc2c(NC(=O)c3ccc(-c4nccs4)cc3)cccc2C1=O	-0.8	51.9	-46.2
C[C@H]1CCCCO[C@@H](CN(C)CC2CCCCC2)[C@@H](C)CN([C@@H](C)CO)C(=O)c2cc(NC(=O)Nc3ccc(C(F)(F)F)cc3)ccc2O1	2.0	·	·
C=CCNC(=O)[C@H]1[C@@H]2C(=O)O[C@@H](c3ccccc3)[C@@H](c3ccccc3)N2[C@@H](c2ccccc2OCCO)[C@]12C(=O)N(C(=O)OCCOC)c1ccc(C#CCC(C(=O)OC)C(=O)OC)cc12	0.5	·	·
Cc1ccc(S(=O)(=O)Nc2ccc3c(c2)C(=O)N([C@H](C)CO)C[C@@H](C)[C@H](CN(C)Cc2ccc(Cl)c(Cl)c2)OCCCC[C@@H](C)O3)cc1	-1.3	·	·
C[C@@H]1CN([C@H](C)CO)C(=O)c2cccc(NC(=O)CCCCCC(=O)Nc3ccccc3N)c2O[C@@H]1CN(C)S(=O)(=O)c1ccc(F)cc1	·	60.9*	-8.3
C[C@@H]1CN([C@@H](C)CO)C(=O)c2cc(NS(=O)(=O)c3ccc(F)cc3)ccc2O[C@H]1CN(C)Cc1ccc(C(F)(F)F)cc1	-1.5	38.0	-12.7
C[C@@H]1CN([C@@H](C)CO)C(=O)Cc2cc(NC(=O)Nc3ccc(C(F)(F)F)cc3)ccc2O[C@H]1CN(C)Cc1ccccc1	-0.3	·	·
C[C@@H]1CN([C@H](C)CO)C(=O)c2cccc(NC(=O)c3nc4ccccc4s3)c2O[C@H]1CN(C)Cc1ccc(C(F)(F)F)cc1	·	61.6*	-60.1
[N-]=[N+]=NC[C@H](Cc1ccccc1)NC(=O)c1ccccc1	-1.2	·	·
C[C@H]1CN([C@@H](C)CO)C(=O)c2cccc(NC(=O)c3ccc(-c4nccs4)cc3)c2O[C@H]1CN(C)Cc1ccc(Oc2ccccc2)cc1	-1.9	40.6	-23.6
Cc1ccc(S(=O)(=O)N(C)C[C@@H]2Oc3c(NS(C)(=O)=O)cccc3C(=O)N([C@H](C)CO)C[C@H]2C)cc1	·	-15.9	7.2
C[C@@H]1CCCCO[C@@H](CN(C)Cc2ccc(C(=O)Nc3ccccc3N)cc2)[C@@H](C)CN([C@H](C)CO)C(=O)c2cc(NS(=O)(=O)c3cccs3)ccc2O1	·	62.0*	-9.4
Cc1noc(C)c1S(=O)(=O)Nc1ccc2c(c1)C(=O)N([C@H](C)CO)C[C@@H](C)[C@H](CN(C)Cc1ccc(C(=O)Nc3ccccc3N)cc1)O2	0.7	51.7	-7.0
C[C@H](CO)N1C[C@H](C)[C@@H](CN(C)Cc2ccc(-c3ccccc3)cc2)Oc2c(NC(=O)c3ccc(-c4nccs4)cc3)cccc2C1=O	·	80.6*	-29.5
C[C@H]1CN([C@@H](C)CO)C(=O)Cc2cc(NS(=O)(=O)c3ccc(F)cc3)ccc2O[C@@H]1CN(C)S(=O)(=O)c1ccc(Cl)cc1	0.8	3.4	8.1
C[C@@H]1CN([C@H](C)CO)C(=O)c2cccc(NC(=O)CCCCCC(=O)Nc3ccccc3N)c2O[C@@H]1CN(C)Cc1ccccc1	·	-31.8	0.6
C[C@@H]1CN([C@@H](C)CO)C(=O)Cc2cc(NC(=O)Nc3ccccc3)ccc2O[C@@H]1CN(C)Cc1ccc(C(=O)Nc2ccccc2N)cc1	·	?	-14.1
C[C@H](CO)N1C[C@H](C)[C@@H](CN(C)C(=O)C2CCCCC2)OCCCC[C@H](C)Oc2ccc(NC(=O)Nc3ccccc3)cc2C1=O	-1.5	·	·
C=CCNC(=O)[C@H]1[C@@H]2C(=O)O[C@@H](c3ccccc3)[C@@H](c3ccccc3)N2[C@@H](c2ccc(O)cc2)[C@]12C(=O)Nc1ccc(C#CC3(O)CCCCCC3)cc12	-1.1	·	·
C[C@@H]1CCCCO[C@H](CN(C)S(=O)(=O)c2ccc(F)cc2)[C@@H](C)CN([C@H](C)CO)C(=O)c2cc(NC(=O)Nc3ccc(F)cc3)ccc2O1	0.3	13.7	-7.1
COc1cccc(S(=O)(=O)N(C)C[C@@H]2Oc3ncc(C#Cc4ccc(OC)c(OC)c4)cc3C(=O)N([C@H](C)CO)C[C@@H]2C)c1	-1.4	35.0	-10.4
C[C@H]1CN([C@@H](C)CO)C(=O)c2cccc(NC(=O)c3ccc(-c4nccs4)cc3)c2O[C@H]1CN(C)S(=O)(=O)c1ccc(Cl)cc1	·	-35.0	-12.6
O=C(N/N=C/c1ccc(C(F)(F)F)cc1)c1ccccn1	-10.8	-11.4	0.9
O=C(N/N=C/[C@@H](O)[C@@H](O)[C@H](O)[C@H](O)CO)c1ccccc1O	1.1	-10.6	-11.0
SMILES	A1 apoptosis 2	T cruzi intra	INS-1E ATP HTS
C[C@@H]1CN([C@H](C)CO)C(=O)c2cccc(NC(=O)Nc3ccccc3)c2O[C@@H]1CN(C)Cc1ccc(Cl)c(Cl)c1	·	30.5	-54.9
Cc1ccc(S(=O)(=O)Nc2ccc3c(c2)C(=O)N([C@H](C)CO)C[C@@H](C)[C@H](CN(C)C(=O)Nc2ccccc2)OCCCC[C@H](C)O3)cc1	-0.4	·	·
C[C@@H]1CCCCO[C@@H](CN(C)Cc2ccc(C(=O)Nc3ccccc3N)cc2)[C@@H](C)CN([C@H](C)CO)C(=O)c2cc(N(C)C)ccc2O1	1.3	·	·
C[C@H](CO)N1C[C@H](C)[C@H](CN(C)Cc2ccc(Cl)c(Cl)c2)Oc2c(NC(=O)c3ccc(-c4nccs4)cc3)cccc2C1=O	·	60.5*	-40.5
C[C@@H]1CN([C@H](C)CO)C(=O)Cc2cc(NS(=O)(=O)c3ccc(Cl)cc3)ccc2O[C@@H]1CN(C)S(=O)(=O)c1ccccc1	-0.6	59.1*	-0.3
COc1ccc(S(=O)(=O)N(C)C[C@H]2Oc3c(NC(=O)c4ccc(-c5nccs5)cc4)cccc3C(=O)N([C@H](C)CO)C[C@H]2C)cc1	·	32.2	8.7
O=C(CCCCCCC(=O)Nc1ccccc1O)N/N=C/c1cc2c(cc1Br)OCO2	-0.2	8.5	10.9
O=C(CCCCCC(=O)N/N=C/c1cccnc1Cl)NO	1.5	·	·
C[C@H](CO)N1C[C@H](C)[C@H](CN(C)Cc2ccc(Oc3ccccc3)cc2)Oc2c(NC(=O)c3nc4ccccc4s3)cccc2C1=O	-0.4	59.2*	-30.8
C[C@H](CO)N1C[C@H](C)[C@H](CN(C)Cc2ccc(C(F)(F)F)cc2)Oc2ccc(NC(=O)Cc3ccccc3)cc2CC1=O	-0.1	?	5.9
C[C@H]1CN([C@@H](C)CO)C(=O)Cc2cc(NC(=O)Cc3cn(C)c4ccccc34)ccc2O[C@@H]1CN(C)Cc1ccc(-c2ccccc2)cc1	·	74.1*	-25.2
Cc1ccc(S(=O)(=O)N(C)C[C@@H]2Oc3ncc(-c4cccc(C(F)(F)F)c4)cc3C(=O)N([C@H](C)CO)C[C@@H]2C)cc1	-0.2	61.0*	·
O=C1O[C@@H](c2ccccc2)[C@@H](c2ccccc2)N2[C@@H](c3ccc(O)cc3)[C@]3(C(=O)Nc4ccc(C#CCCO)cc43)[C@@H](C(=O)O)[C@H]12	-0.8	·	·
Cc1ccc(S(=O)(=O)N(C)C[C@H]2Oc3ccc(NS(=O)(=O)c4ccccc4)cc3CC(=O)N([C@H](C)CO)C[C@H]2C)cc1	-1.0	66.6*	1.3
C[C@H]1CN([C@@H](C)CO)C(=O)c2cccc(NC(=O)c3nc4ccccc4s3)c2O[C@H]1CN(C)Cc1ccc(Oc2ccccc2)cc1	-0.3	68.3*	-24.4
